{"source": "ChEMBL document CHEMBL1649261", "about": "“Pharmacodynamic profile of tigecycline against methicillin-resistant Staphylococcus aureus in an experimental pneumonia model” (Antimicrob Agents Chemother, 2009)", "key": {"[1]": {"system": "Staphylococcus aureus", "assay": "Antibacterial activity against methicillin-susceptible Staphylococcus aureus ATCC 29213 by microdilution method", "assay_type": "functional", "how_it_was_run": "(§1)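 Tigecycline MIC measured in triplicate by broth microdilution following CLSI guidelines. Isolates were stored at −80°C in skim milk and subcultured twice on blood agar before testing.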"}, "[2]": {"system": "Staphylococcus aureus", "assay": "Antibacterial activity against community-acquired methicillin-resistant Staphylococcus aureus 144 by microdilution method", "assay_type": "functional", "how_it_was_run": "as §1"}, "[3]": {"system": "Staphylococcus aureus", "assay": "Antibacterial activity against community-acquired methicillin-resistant Staphylococcus aureus 156 by microdilution method", "assay_type": "functional", "how_it_was_run": "as §1"}, "[4]": {"system": "Staphylococcus aureus", "assay": "Antibacterial activity against community-acquired methicillin-resistant Staphylococcus aureus 147 by microdilution method", "assay_type": "functional", "how_it_was_run": "as §1"}, "[5]": {"system": "Staphylococcus aureus", "assay": "Antibacterial activity against hospital-acquired methicillin-resistant Staphylococcus aureus 56 by microdilution method", "assay_type": "functional", "how_it_was_run": "as §1"}, "[6]": {"system": "Staphylococcus aureus", "assay": "Antibacterial activity against hospital-acquired methicillin-resistant Staphylococcus aureus 152 by microdilution method", "assay_type": "functional", "how_it_was_run": "as §1"}, "[7]": {"assay": "Cmax in BALB/c mouse infected with Staphylococcus aureus at 6.25 mg/kg, sc administered as single dose", "assay_type": "ADME, organism-based", "set-up": "dose 6.25 mg/kg, route subcutaneous", "conditions": "in vivo", "how_it_was_run": "(§2)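 Neutropenic BALB/c mice (cyclophosphamide ip 250 and 100 mg/kg, days −4 and −1) with S. aureus pneumonia from oral instillation of 0.05 ml of a 3% mucin suspension received a single 0.2-ml sc dose in normal saline. Serum was taken at 0.25, 0.5, 1, 1.5, 2, 4, 6 and 8 h, six mice per time point. Drug was measured by validated HPLC.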"}, "[8]": {"assay": "Cmax in BALB/c mouse infected with Staphylococcus aureus at 12.5 mg/kg, sc administered as single dose", "assay_type": "ADME, organism-based", "set-up": "dose 12.5 mg/kg, route subcutaneous", "conditions": "in vivo", "how_it_was_run": "as §2"}, "[9]": {"assay": "Cmax in BALB/c mouse infected with Staphylococcus aureus at 25 mg/kg, sc administered as single dose", "assay_type": "ADME, organism-based", "set-up": "dose 25 mg/kg, route subcutaneous", "conditions": "in vivo", "how_it_was_run": "as §2"}, "[10]": {"assay": "Cmax in BALB/c mouse infected with Staphylococcus aureus at 50 mg/kg, sc administered as single dose", "assay_type": "ADME, organism-based", "set-up": "dose 50 mg/kg, route subcutaneous", "conditions": "in vivo", "how_it_was_run": "as §2"}, "[11]": {"assay": "Tmax in BALB/c mouse infected with Staphylococcus aureus at 6.25 mg/kg, sc administered as single dose", "assay_type": "ADME, organism-based", "set-up": "dose 6.25 mg/kg, route subcutaneous", "conditions": "in vivo", "how_it_was_run": "as §2"}, "[12]": {"assay": "Tmax in BALB/c mouse infected with Staphylococcus aureus at 12.5 mg/kg, sc administered as single dose", "assay_type": "ADME, organism-based", "set-up": "dose 12.5 mg/kg, route subcutaneous", "conditions": "in vivo", "how_it_was_run": "as §2"}, "[13]": {"assay": "Tmax in BALB/c mouse infected with Staphylococcus aureus at 25 mg/kg, sc administered as single dose", "assay_type": "ADME, organism-based", "set-up": "dose 25 mg/kg, route subcutaneous", "conditions": "in vivo", "how_it_was_run": "as §2"}, "[14]": {"assay": "Tmax in BALB/c mouse infected with Staphylococcus aureus at 50 mg/kg, sc administered as single dose", "assay_type": "ADME, organism-based", "set-up": "dose 50 mg/kg, route subcutaneous", "conditions": "in vivo", "how_it_was_run": "as §2"}, "[15]": {"assay": "AUC (0 to 24 hrs) in BALB/c mouse infected with Staphylococcus aureus at 6.25 mg/kg, sc administered as single dose", "assay_type": "ADME, organism-based", "set-up": "time < 24 hr, dose 6.25 mg/kg, route subcutaneous", "conditions": "plasma", "how_it_was_run": "as §2"}, "[16]": {"assay": "AUC (0 to 24 hrs) in BALB/c mouse infected with Staphylococcus aureus at 12.5 mg/kg, sc administered as single dose", "assay_type": "ADME, organism-based", "set-up": "time < 24 hr, dose 12.5 mg/kg, route subcutaneous", "conditions": "plasma", "how_it_was_run": "as §2"}, "[17]": {"assay": "AUC (0 to 24 hrs) in BALB/c mouse infected with Staphylococcus aureus at 25 mg/kg, sc administered as single dose", "assay_type": "ADME, organism-based", "set-up": "time < 24 hr, dose 25 mg/kg, route subcutaneous", "conditions": "plasma", "how_it_was_run": "as §2"}, "[18]": {"assay": "AUC (0 to 24 hrs) in BALB/c mouse infected with Staphylococcus aureus at 50 mg/kg, sc administered as single dose", "assay_type": "ADME, organism-based", "set-up": "time < 24 hr, dose 50 mg/kg, route subcutaneous", "conditions": "plasma", "how_it_was_run": "as §2"}, "[19]": {"assay": "Half life in BALB/c mouse infected with Staphylococcus aureus at 6.25 mg/kg, sc administered as single dose", "assay_type": "ADME, organism-based", "set-up": "dose 6.25 mg/kg, route subcutaneous", "conditions": "in vivo", "how_it_was_run": "as §2"}, "[20]": {"assay": "Half life in BALB/c mouse infected with Staphylococcus aureus at 12.5 mg/kg, sc administered as single dose", "assay_type": "ADME, organism-based", "set-up": "dose 12.5 mg/kg, route subcutaneous", "conditions": "in vivo", "how_it_was_run": "as §2"}, "[21]": {"assay": "Half life in BALB/c mouse infected with Staphylococcus aureus at 25 mg/kg, sc administered as single dose", "assay_type": "ADME, organism-based", "set-up": "dose 25 mg/kg, route subcutaneous", "conditions": "in vivo", "how_it_was_run": "as §2"}, "[22]": {"assay": "Half life in BALB/c mouse infected with Staphylococcus aureus at 50 mg/kg, sc administered as single dose", "assay_type": "ADME, organism-based", "set-up": "dose 50 mg/kg, route subcutaneous", "conditions": "in vivo", "how_it_was_run": "as §2"}, "[23]": {"system": "Mus musculus", "assay": "Volume of distribution in BALB/c mouse infected with Staphylococcus aureus at 6.25 mg/kg, sc administered as single dose", "assay_type": "ADME, organism-based", "set-up": "dose 6.25 mg/kg, route subcutaneous", "conditions": "in vivo", "how_it_was_run": "as §2"}, "[24]": {"system": "Mus musculus", "assay": "Volume of distribution in BALB/c mouse infected with Staphylococcus aureus at 12.5 mg/kg, sc administered as single dose", "assay_type": "ADME, organism-based", "set-up": "dose 12.5 mg/kg, route subcutaneous", "conditions": "in vivo", "how_it_was_run": "as §2"}, "[25]": {"system": "Mus musculus", "assay": "Volume of distribution in BALB/c mouse infected with Staphylococcus aureus at 25 mg/kg, sc administered as single dose", "assay_type": "ADME, organism-based", "set-up": "dose 25 mg/kg, route subcutaneous", "conditions": "in vivo", "how_it_was_run": "as §2"}, "[26]": {"system": "Mus musculus", "assay": "Volume of distribution in BALB/c mouse infected with Staphylococcus aureus at 50 mg/kg, sc administered as single dose", "assay_type": "ADME, organism-based", "set-up": "dose 50 mg/kg, route subcutaneous", "conditions": "in vivo", "how_it_was_run": "as §2"}, "[27]": {"assay": "Protein binding in Staphylococcus aureus-infected BALB/c mouse serum at 6.25 mg/kg, sc administered as single dose", "assay_type": "ADME, organism-based", "set-up": "dose 6.25 mg/kg, route subcutaneous", "conditions": "read-out: PB (converted)", "how_it_was_run": "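Ultrafiltration was run in triplicate with 30,000-MW cutoff devices. Drug was diluted into fresh mouse serum to final 1.5, 3, 6 and 15 μg/ml, held at 37°C for 10 min with shaking, and centrifuged at 1,000 × g for 45 min at 10°C. Binding was calculated as (S − SUF)/S × 100 for each concentration, each matched to a dose by its peak serum level.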"}}, "data": [{"compound": "CN(C)c1cc(NC(=O)CNC(C)(C)C)c(O)c2c1C[C@H]1C[C@H]3[C@H](N(C)C)C(O)=C(C(N)=O)C(=O)[C@@]3(O)C(O)=C1C2=O", "note": "[TIGECYCLINE]", "values": [{"measurement": "MIC", "setting": "[1]", "result": 0.25, "unit": "µg/mL"}, {"measurement": "MIC", "setting": "[2]", "result": 0.25, "unit": "µg/mL"}, {"measurement": "MIC", "setting": "[3]", "result": 0.125, "unit": "µg/mL"}, {"measurement": "MIC", "setting": "[4]", "result": 0.25, "unit": "µg/mL"}, {"measurement": "MIC", "setting": "[5]", "result": 0.5, "unit": "µg/mL"}, {"measurement": "MIC", "setting": "[6]", "result": 0.25, "unit": "µg/mL"}, {"measurement": "Cmax", "setting": "[7]", "result": 1570, "unit": "ng/mL"}, {"measurement": "Cmax", "setting": "[8]", "result": 3090, "unit": "ng/mL"}, {"measurement": "Cmax", "setting": "[9]", "result": 5990, "unit": "ng/mL"}, {"measurement": "Cmax", "setting": "[10]", "result": 15800, "unit": "ng/mL"}, {"measurement": "Tmax", "setting": "[11]", "result": 0.34, "unit": "h"}, {"measurement": "Tmax", "setting": "[12]", "result": 0.27, "unit": "h"}, {"measurement": "Tmax", "setting": "[13]", "result": 0.74, "unit": "h"}, {"measurement": "Tmax", "setting": "[14]", "result": 0.35, "unit": "h"}, {"measurement": "AUC(0-t) at 24 h", "setting": "[15]", "result": 9980, "unit": "ng·h/mL"}, {"measurement": "AUC(0-t) at 24 h", "setting": "[16]", "result": 16500, "unit": "ng·h/mL"}, {"measurement": "AUC(0-t) at 24 h", "setting": "[17]", "result": 37500, "unit": "ng·h/mL"}, {"measurement": "AUC(0-t) at 24 h", "setting": "[18]", "result": 72500, "unit": "ng·h/mL"}, {"measurement": "half-life", "setting": "[19]", "result": 12.4, "unit": "h"}, {"measurement": "half-life", "setting": "[20]", "result": 7.13, "unit": "h"}, {"measurement": "half-life", "setting": "[21]", "result": 12.4, "unit": "h"}, {"measurement": "half-life", "setting": "[22]", "result": 11.5, "unit": "h"}, {"measurement": "Vd", "setting": "[23]", "result": 3.44, "unit": "L/kg"}, {"measurement": "Vd", "setting": "[24]", "result": 3.62, "unit": "L/kg"}, {"measurement": "Vd", "setting": "[25]", "result": 2.77, "unit": "L/kg"}, {"measurement": "Vd", "setting": "[26]", "result": 2.62, "unit": "L/kg"}, {"measurement": "fraction unbound", "setting": "[27]", "result": 0.15}]}]}
